# Rows were chosen to be rich in hits. Some 4.1% of all compounds tested hit in one or more screens of this group.
# APP 5'UTR act = activates APP 5'UTR luciferase reporter; SH-SY5Y APP 5'UTR luciferase reporter, luminescence; zero percent = DMSO vehicle wells; activation, % at 2 µM; hit rate 1% among 190,000; AID 1276;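 active = activation above a set limit, based on mean plus 3 SD of controls, cut at about 140% in these data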
# FLuc inh counter = inhibits firefly luciferase, flagging false hits in luciferase inhibition screens; ATPLite firefly luciferase biochemical luminescence, 10 min; AID 1006; inhibition, % at 10 µM; hit rate 1.5% among 200,000; P08659;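 active = inhibition above about 50% when tested at 10 µM, limit read from the data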
# Target sequence (P08659 whole entry, looked up): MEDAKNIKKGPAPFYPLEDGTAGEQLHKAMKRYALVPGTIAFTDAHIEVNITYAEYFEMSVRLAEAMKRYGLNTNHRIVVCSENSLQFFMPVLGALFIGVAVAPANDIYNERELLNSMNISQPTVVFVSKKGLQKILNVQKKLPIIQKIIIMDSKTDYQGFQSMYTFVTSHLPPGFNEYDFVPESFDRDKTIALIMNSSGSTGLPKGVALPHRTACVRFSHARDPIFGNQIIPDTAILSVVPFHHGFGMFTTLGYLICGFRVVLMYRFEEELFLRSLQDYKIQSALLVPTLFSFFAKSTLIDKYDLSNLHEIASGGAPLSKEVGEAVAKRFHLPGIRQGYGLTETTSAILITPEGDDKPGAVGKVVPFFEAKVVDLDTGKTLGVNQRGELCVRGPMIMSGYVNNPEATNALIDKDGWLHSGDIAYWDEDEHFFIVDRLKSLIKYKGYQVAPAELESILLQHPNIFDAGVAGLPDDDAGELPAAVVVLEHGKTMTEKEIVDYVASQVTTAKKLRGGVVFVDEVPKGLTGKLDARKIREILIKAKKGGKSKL
# STAT1 activator = activators of IFN-gamma induced STAT1 signaling. NIH 3T3 STAT1-luciferase reporter, luminescence; 100% = IFN-gamma alone, no compound. activation (% of control), % at 5.5 µM. hit rate 2.6% among 200,000;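 active = activation above the screen-wide mean activation plus 3 SD, cut at about 130% in these data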;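 also: raw ratio to IFN-gamma control signal so 100% means no change and 0% no light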
# FLuc act counter = firefly luciferase counter-screen for stimulation assays; ATPlite luciferase biochemical, luminescence, 10 min; 0 = ATP-free wells, 1 = DMSO control; activation factor at 10 µM; 200,000 tested, under 10 active; AID 1027;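 active = luciferase activation factor, scaled between plate controls, of at least 2 with compound at 10 µM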
#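 test system = cell-free luciferase reagent | medium = PBS as buffer for the ATP substrate | dosing = test compounds dosed from 2 mM stocks in 100% DMSO | incubation = 10 min at ambient temperature | detection = luminescence measurement of luciferase light output | benchmarks = low control with PBS replacing ATP, high control enzyme plus ATP without compound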
# NF-kB expr up = raises NF-kB expression in human neuronal cells. NF-kB reporter expression; hits give high values. fold change at 12.5 µM. hit rate 1.6% among 190,000; in the data active = fold change above about 3.3
# STAT1 activ conf = STAT1 activation, confirmation assay; shares compounds with STAT1 activator; hit rate 97% among 1,200; activation (% of control), % at 5.7 µM; NIH 3T3 STAT1-luciferase reporter, IFN-gamma potentiation, luminescence; 100% = IFN-gamma EC80 alone, no compound;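 active = activation above a set limit carried over from the earlier primary STAT1 screen, cut at about 140% in these data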;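 also: simple ratio to median IFN-gamma plus DMSO wells so 0% means no light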
# NFkB act STAT1ct = NF-kappaB activation in STAT1 activator counter-screen | shares compounds with STAT1 activator | HEK293T NF-kB luciferase reporter, TNF-alpha stimulated, luminescence; 100% = TNF-alpha with vehicle only | activation (% of control), % at 5.7 µM | hit rate 43% among 1,200 | AID 1306;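 active = activation above the mean of solvent-only control wells plus 3 SD, set per campaign, cut at about 130% in these data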;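 also: TNF-alpha given at a submaximal dose yielding about 80% of full reporter signal; values are well signal over median control so 100% means no change and 0% no light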
# STAT3 act STAT1c = counter-screen for STAT1 activators: human STAT3 activation | shares compounds with STAT1 activator | activation (% of control), % at 5.7 µM | hit rate 46% among 1,200 | U3A cells STAT3-luciferase reporter, IL-6, luminescence; cells lack STAT1; 100 = IL-6 alone, no compound effect | AID 1316;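 active = activation above the solvent-only control well mean plus 3 SD, set per plate batch, cut at about 110% in these data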;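 also: 0% = no luminescence and 100% = median IL-6 plus DMSO wells; higher means more STAT3 reporter activation so hits are non-selective activators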
# * marks the source's active call; other numbers are inactive results; . = no result shown.
SMILES,APP 5'UTR act,FLuc inh counter,STAT1 activator,FLuc act counter,NF-kB expr up,STAT1 activ conf,NFkB act STAT1ct,STAT3 act STAT1c
CCC(CC)C(=O)Nc1cccc(C(=O)N2CCOCC2)c1,7,3,89,1,1.4,.,.,.
O=C(Nc1ccc(C(F)(F)F)cc1)c1ccc2nc[nH]c2c1,7,4,112,1,1.8,.,.,.
CCCCC(=O)Nc1ccc(C(=O)OC2CCCCC2)cc1,13,-1,108,1,0.93,.,.,.
CC(=O)Nc1cccc(-c2csc(Nc3ccc(C)cn3)n2)c1,206*,71*,217*,0.3,7.6*,329*,139*,99
COc1ccc(/C=C/c2nc3ccccc3n2Cc2ccccc2OC)cc1,179*,88*,154*,0.1,5.6*,166*,122,113*
N#Cc1cc2c(nc1SCc1ccccc1)CCC2,1,-5,102,1,1,.,.,.
COc1ccc(OCC(=O)N2CCN(C(=O)c3ccccc3)CC2)cc1,12,4,104,1,1.1,.,.,.
O=C(Nc1nc2ccccc2s1)c1ccc(Cl)s1,156*,32,156*,0.7,4.8*,231*,141*,109
CCOC(=O)c1ccc2nc(NC(C)=O)sc2c1,80,8,161*,0.9,2.8,168*,124,109
Cc1oc(-c2ccccc2)cc1C(=O)Nc1ccc2ccccc2c1,6,-2,100,1,1.4,.,.,.
Clc1ccc(-c2nnc(-c3ccccc3Cl)o2)cc1,202*,74*,161*,0.3,5.3*,218*,123,95
CC(C)CCc1noc(CN(C)CC2CCN(Cc3ccccc3)CC2)n1,-9,-8,102,1.1,0.9,.,.,.
CCN(CC)c1ccc(C(=O)OCC(=O)Nc2sccc2C#N)cc1,45,1,123,1,2.1,.,.,.
Cc1cc(/C=C(\C#N)C(=O)NCc2cccs2)c(C)n1-c1ccccc1F,115,49,151*,0.5,1.2,169*,130,121*
CC(C)COc1ccc(-c2cc(C(=O)NN)[nH]n2)cc1,33,7,153*,0.9,1.7,128,112,107
Cc1cccc(NC(=O)c2ccc(N3CCOCC3)c([N+](=O)[O-])c2)n1,65,12,117,0.9,2,.,.,.
O=C(Oc1ccc(-c2cnc3ccccc3n2)cc1)c1ccco1,80,38,155*,0.6,2.7,190*,103,102
O=C(Nc1nc2c(s1)C(=O)CCC2)c1ccccc1,148*,66*,153*,0.3,3,185*,111,96
CC1(C)CC(=O)C=C(NCCN2CCN(C(=O)Nc3ccc(Cl)cc3)CC2)C1,-4,-8,97,1.1,1,.,.,.
CN(C)C(=S)Nc1nc2ccccc2s1,63,10,165*,0.9,9.1*,170*,138*,83
CN(C)c1cnn(-c2ccccc2)c(=O)c1Cl,-2,4,108,1,1.7,.,.,.
CCCC1=C(C(=O)OCC)C(c2cc(Cl)cc(OC)c2OCc2ccccc2)NC(=O)N1 (stereo unspecified),-2,-5,104,1.1,0.69,.,.,.
O=C(NN=C1CCCC1)c1cccs1,88,-4,156*,1,1.1,114,109,100
Cc1ccc(Nc2nc(N)nc(CN3CCN(c4ccccc4F)CC3)n2)cc1,4,-1,108,1,0.58,.,.,.
Cc1nnc(SCC(=O)NCc2ccc(Cl)cc2)[nH]c1=O,3,-6,98,1.1,1.3,.,.,.
O=[N+]([O-])c1cccnc1N1CCN(c2ccccc2F)CC1,-13,0,114,1,1.5,.,.,.

# Source: PubChem BioAssay (several laboratories)
